Ki, EC50 and inhibition data for 19 compounds are collected here from ChEMBL document CHEMBL3352454, “From mixed sigma-2 receptor/P-glycoprotein targeting agents to selective P-glycoprotein modulators: small structural changes address the mechanism of interaction at the efflux pump” (Eur J Med Chem, 2015).

Active and inactive are the calls of the source. The rule behind the calls is not given here.

The nature of assay [1]: Displacement of [3H]DTG from rat liver sigma2 receptor by scintillation counting analysis in presence of pentazocine. In general terms: Loss of bound radioactivity is the signal in a displacement assay; it reports binding, not function.
Assay [2] addresses Sigma non-opioid intracellular receptor 1 (Cavia porcellus, UniProt Q60492). The assay is described as follows: Displacement of [3H]-(+)-pentazocine from guinea pig brain sigma1 receptor by scintillation counting analysis.
Assay [3] in a line: Inhibition of P-glycoprotein (unknown origin) expressed in MDCK cells assessed as reduction of calcein-AM transport after 30 mins by fluorescence assay. The assay is classed as cell-based, Homo sapiens. The procedure, abridged: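 Confluent MDCK-MDR1 monolayers (50,000 cells/well, overnight) preincubated with compound (0.1–100 µM in medium) 30 min at 37 °C, then Calcein-AM added (2.5 µM final) for 30 min. Washed three times with ice-cold PBS; calcein fluorescence read at ex 485/em 535 nm versus untreated basal. EC50 from fit of % fluorescence increase versus log dose.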

In assay [4] the test system is MDCK. The experiment in a line: Inhibition of P-glycoprotein (unknown origin) expressed in MDCK cells assessed as ATP depletion at 100 uM by bioluminescence ATP assay. The format is cell-based. As to conditions: Homo sapiens. The method, boiled down:
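MDCK-MDR1 cells (human MDR1-transfected) plated, incubated overnight at 37 °C, 5% CO2, then exposed to test compound in complete medium for 2 h at 37 °C. Cells lysed; ATP measured by firefly luciferase/D-luciferin luminescence after 10 min dark adaptation. Percentage ATP depletion reported at 100 μM.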

The target in assay [5] is Sigma non-opioid intracellular receptor 1 (Cavia porcellus) (UniProt Q60492). The experiment in a line: Displacement of [3H]-(+)-pentazocine from guinea pig brain sigma1 receptor at […] by scintillation counting analysis.
Assay [6] is described as follows: Displacement of [3H]DTG from rat liver sigma2 receptor at 10^-11 M by scintillation counting analysis in presence of pentazocine.

Sigma non-opioid intracellular receptor 1, sequence (Q60492 whole entry): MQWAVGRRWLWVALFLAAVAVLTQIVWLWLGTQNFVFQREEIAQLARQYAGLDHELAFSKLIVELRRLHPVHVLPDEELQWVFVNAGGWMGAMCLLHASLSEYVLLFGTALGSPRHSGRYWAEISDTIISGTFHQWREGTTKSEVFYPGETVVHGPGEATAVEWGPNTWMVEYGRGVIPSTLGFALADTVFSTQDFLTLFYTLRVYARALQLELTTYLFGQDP
Sigma non-opioid intracellular receptor 1 (Cavia porcellus), sequence (Q60492 whole entry): as above

One may read the Ki as a measure of affinity in units of concentration, obtained from inhibition or displacement. By EC50 is commonly meant the concentration giving half of the maximal effect. As to `COc1cc2c(cc1OC)CN(CC(=O)N[C@H]1CCCc3c(OC)cccc31)CC2`, the inhibition constant (Ki) in assay [1] was 1760 nM; in assay [2], above 5000 nM. Besides, the EC50 in assay [3] is 10000 nM.

Regarding `COc1cc2c(cc1OC)CN(CC(=O)NCc1cn(-c3ccc(F)cc3)c3ccccc13)CC2`, the Ki in assay [1] is 1620 nM; in assay [2] it was above 5000 nM. The EC50 in assay [3] is 920 nM.

As usually defined, the inhibition is the share of the control response that was lost under treatment. As to `COc1cc2c(cc1OC)CN(CCCCn1c3ccccc3c3ccccc31)CC2`, the inhibitory constant (Ki) worked out at 0.04 nM in assay [1] and 2190 nM in assay [2]. The EC50 in assay [3] is 420 nM. Further, the inhibition result in assay [4] is “Active”.

Take `COc1cc2c(cc1OC)CN(CC/C=C1\CCCc3c(OC)cccc31)CC2`: in assay [3], the EC50 is 820 nM.

With `COc1cccc2c1CCCC2CCCN1CCC(c2ccc(F)cc2)CC1` (stereo unspecified), the Ki in assay [1] stood at 22.6 nM. Moreover, the EC50 in assay [3] is 1980 nM. In assay [5], this compound had an inhibition of 80%.

As for `COc1cc2c(cc1OC)C(=O)N(CCCCc1cn(-c3ccc(F)cc3)c3ccccc13)CC2`, the figures for the Ki in assay [1] and in assay [2] were above 10000 nM and above 5000 nM, respectively. Moreover, in assay [3], the EC50 was 2340 nM. Also, in assay [4], the inhibition result is “inactive”.

In the case of `COc1cccc2c1CCCC2CCC(=O)N1CCC(C2CCCCC2)CC1` (stereo unspecified), the Ki in assay [1] is above 10000 nM; in assay [2] it was above 5000 nM. Besides, in assay [3], the 50% effective concentration (EC50) is 30900 nM.

With `COc1cc2c(cc1OC)CN(CC(=O)NC1CCCc3c(OC)cccc31)CC2` (racemic), the inhibitory constant (Ki) in assay [1] is 1800 nM; in assay [2], above 5000 nM. Also, the concentration giving a half-maximal response (EC50) in assay [3] was 10000 nM.

For the compound `COc1cccc2c1CCCC2CCC(=O)N1CCC2(CC1)OCc1ccccc12` (stereo unspecified), the Ki turned out to be 3210 nM in assay [1] and 260 nM in assay [2]. For the same compound, the EC50 in assay [3] was 5420 nM.

Consider `COc1cc2c(cc1OC)CN(CCCC(=O)n1c3ccccc3c3ccccc31)CC2`, for which the Ki in assay [1] is above 10000 nM; in assay [2], above 5000 nM. Further, in assay [3], the EC50 was 820 nM. Further, in assay [4], the inhibition result is “Active”.

For `COc1cccc2c1CCCC2CCCN1CCC(C2CCCCC2)CC1` (stereo unspecified), the inhibition constant (Ki) in assay [1] worked out at 18.8 nM. For the same compound, the 50% effective concentration (EC50) in assay [3] is 1920 nM.

`COc1cc2c(cc1OC)CN(C(=O)CCC1CCCc3c(OC)cccc31)CC2` (stereo unspecified): the inhibition constant (Ki) in assay [1] was above 10000 nM; in assay [2] it was above 5000 nM. Further, in assay [3], the EC50 is 2900 nM. Further, the inhibition result in assay [4] is “Active”.

As to `COc1cccc2c1CCCC2CCCN1CCC2(CC1)OCc1ccccc12` (stereo unspecified), the Ki in assay [1] was 40.6 nM. Besides, the EC50 in assay [3] is 2680 nM. The same compound returned an inhibition in assay [5] of 76%.

In the case of `COc1cccc2c1CCCC2CCC(=O)N1CCC(c2ccc(F)cc2)CC1` (stereo unspecified), the inhibition constant Ki in assay [1] turned out to be 6520 nM; in assay [2] it was 2930 nM. In addition, the EC50 in assay [3] is 26000 nM.

For the compound `COc1cc2c(cc1OC)CN(CCCCc1cn(-c3ccc(F)cc3)c3ccccc13)CC2`, the Ki was found to be 5.34 nM in assay [1] and 1390 nM in assay [2]. Moreover, the concentration for a half-maximal effect (EC50) in assay [3] is 210 nM. In assay [4], the inhibition result is “inactive”.

For `COc1cc2c(cc1OC)CN(C(=O)CCCc1cn(-c3ccc(F)cc3)c3ccccc13)CC2`, the Ki in assay [1] was above 10000 nM; in assay [2], above 5000 nM. Moreover, the EC50 in assay [3] was 2250 nM. In addition, the inhibition result in assay [4] is “Active”.

Turning to `COc1cc2c(cc1OC)CN(CC(=O)N[C@@H]1CCCc3c(OC)cccc31)CC2`, the inhibition constant (Ki) is 1950 nM in assay [1] and above 5000 nM in assay [2]. Further, the EC50 in assay [3] was 9600 nM.

As for `COc1cc2c(cc1OC)CN(CCCC1CCCc3c(OC)cccc31)CC2` (stereo unspecified), the half-maximal effective concentration (EC50) in assay [3] is 1150 nM. For the same compound, the inhibition in assay [6] stood at 96%. The inhibition result in assay [4] was “Active”.

`COc1cc2c(cc1OC)C(=O)N(CCCCn1c3ccccc3c3ccccc31)CC2`: the Ki in assay [1] is above 10000 nM; in assay [2], above 5000 nM. Further, the EC50 in assay [3] is 1910 nM. Further, in assay [4], the inhibition came out at 30%.
